Assay results from different studies.
Matrix: Caco-2

C[C@H]1O[C@@H](O[C@H]2[C@@H](O)C[C@H](O[C@H]3[C@@H](O)C[C@H](O[C@H]4CC[C@@]5(C)[C@H](CC[C@@H]6[C@@H]5C[C@@H](O)[C@]5(C)[C@@H](C7=CC(=O)OC7)CC[C@]65O)C4)O[C@@H]3C)O[C@@H]2C)C[C@H](O)[C@@H]1O — Papp B→A (10 µM; 2 h; pH 7.4): 9.63 ×10⁻⁶ cm/s
CC[C@H](C)C(=O)N1CCC(NC(=O)Nc2ccc(OC(F)(F)F)c(F)c2)CC1 — Papp B→A (10 µM; 1 h; pH 7.4): 16.4 ×10⁻⁶ cm/s
COc1cccc2c(-c3ccccc3)cc(-c3ccc(-c4ccc(C(=O)O)cc4)[nH]3)nc12 — Papp B→A: 7.44 ×10⁻⁶ cm/s
C[C@H]1O[C@@H](O[C@H]2[C@@H](O)C[C@H](O[C@H]3[C@@H](O)C[C@H](O[C@H]4CC[C@@]5(C)[C@H](CC[C@@H]6[C@@H]5C[C@@H](O)[C@]5(C)[C@@H](C7=CC(=O)OC7)CC[C@]65O)C4)O[C@@H]3C)O[C@@H]2C)C[C@H](O)[C@@H]1O — Papp B→A: 14 ×10⁻⁶ cm/s
N#C[C@H](C[C@@H]1CCCNC1=O)NC(=O)[C@H](CC1CC1)NC(=O)c1cc2cccc(Cl)c2[nH]1 — Papp: 0.36 ×10⁻⁶ cm/s
CC(C)NCC(O)COc1cccc2ccccc12 (centres unmarked) — Papp B→A (10 µM; 2 h; pH 7.4): 9.99 ×10⁻⁶ cm/s
COCCc1ccc(OCC(O)CNC(C)C)cc1 (centres unmarked) — Papp: 15 ×10⁻⁶ cm/s
Nc1cc(N2CCCCC2)nc(N)[n+]1[O-] — Papp B→A (10 µM; 2 h; pH 7.4): 7.19 ×10⁻⁶ cm/s
CNC(=C[N+](=O)[O-])NCCSCc1ccc(CN(C)C)o1 — Papp B→A: 2 ×10⁻⁶ cm/s
O=c1c(O)c(-c2ccc(O)c(O)c2)oc2cc(O)cc(O)c12 — Papp (1 mg/mL; pH 7.4): 1.7 ×10⁻⁶ cm/s
Cc1ncsc1-c1ccc(CNC(=O)[C@@H]2C[C@@H](O)CN2C(=O)[C@@H](NC(=O)C2(F)CC2)C(C)(C)C)c(OCCOc2ccc(CN3CCN(c4cc(-c5ccccc5O)nnc4N)CC3)cc2)c1 — Papp B→A (2 h; pH 7.2): 3.8 ×10⁻⁶ cm/s
CCC(C)n1ncn(-c2ccc(N3CCN(c4ccc(OCC5COC(Cn6cncn6)(c6ccc(Cl)cc6Cl)O5)cc4)CC3)cc2)c1=O (centres unmarked) — Papp (1 µM; pH 7.4): 1.5 to 2.5 ×10⁻⁶ cm/s
Cn1c(=O)c2c(nc(S)n2C)n(C)c1=O — Papp B→A (10 µM; 2 h): 3 ×10⁻⁶ cm/s
O=C(c1cc(Cc2n[nH]c(=O)c3ccccc23)ccc1F)N1CCN(C(=O)C2CC2)CC1 — Papp: 7.75 ×10⁻⁶ cm/s
C[C@@H]1O[C@@H](OC[C@H]2O[C@@H](Oc3c(-c4ccc(O)c(O)c4)oc4cc(O)cc(O)c4c3=O)[C@H](O)[C@@H](O)[C@@H]2O)[C@H](O)[C@H](O)[C@H]1O — Papp (1 mg/mL; pH 7.4): 24.5 ×10⁻⁶ cm/s
CCC(=O)N[C@H]1Cc2cccc(C(=O)O)c2OB1O — Papp B→A (5 µM; 2 h; pH 7.4): 0.15 ×10⁻⁶ cm/s
CN(C)C(=O)c1cc2cnc(Nc3ccc(N4CCNCC4)cn3)nc2n1C1CCCC1 — Papp: 1.83 ×10⁻⁶ cm/s
